{
  "source": "ChEMBL document CHEMBL1151428",
  "about": "“Capability of 11 antipneumococcal antibiotics to select for resistance by multistep and single-step methodologies” (2007)",
  "type_in_all_cases": "functional",
  "key": {"Streptococcus pneumoniae [1]": {"system": "Streptococcus pneumoniae", "test": "Antimicrobial activity against drug-resistant Streptococcus pneumoniae isolate 3676 after 50 passages by multi-step resistance selection technique", "how_it_was_run": "(§1)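 Daily serial passage in broth at subinhibitory drug levels: 1 ml cation-adjusted Mueller-Hinton broth with 5% lysed horse blood; fresh broth for tigecycline. Each day 10 μl inoculum taken from the tube one to two dilutions below MIC matching growth-control turbidity, used to set next MIC. Continued until ≥8-fold MIC rise, minimum 14, maximum 50 passages; MIC read by macrodilution.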"}, "Streptococcus pneumoniae [2]": {"system": "Streptococcus pneumoniae", "test": "Antimicrobial activity against drug-resistant Streptococcus pneumoniae isolate 2527 after 14 passages with gemifloxacin measured after 10 antibiotic-free subculture by multi-step resistance selection technique", "how_it_was_run": "(§2)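 Mutants selected by daily broth passage in subinhibitory drug in cation-adjusted Mueller-Hinton broth with 5% lysed horse blood. Stability was tested by 10 daily passages on blood agar without antibiotic, then macrodilution MIC.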"}, "Streptococcus pneumoniae [3]": {"system": "Streptococcus pneumoniae", "test": "Antimicrobial activity against drug-resistant Streptococcus pneumoniae isolate 3665 after 38 passages by multi-step resistance selection technique", "how_it_was_run": "as §1"}, "Streptococcus pneumoniae [4]": {"system": "Streptococcus pneumoniae", "test": "Antimicrobial activity against drug-resistant Streptococcus pneumoniae isolate 1076 after 35 passages by multi-step resistance selection technique", "how_it_was_run": "(§3)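 Daily serial passage in subinhibitory drug levels in 1 ml cation-adjusted Mueller-Hinton broth with 5% lysed horse blood; fresh broth for tigecycline. Each day, 10 μl were taken from the tube one to two dilutions below the MIC whose turbidity matched the growth control, and used to set the next MIC. […] MIC by macrodilution.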"}, "Streptococcus pneumoniae [5]": {"system": "Streptococcus pneumoniae", "test": "Antimicrobial activity against drug-resistant Streptococcus pneumoniae isolate 2527 by NCCLS M7-A7 method"}, "Streptococcus pneumoniae [6]": {"system": "Streptococcus pneumoniae", "test": "Antimicrobial activity against drug-resistant Streptococcus pneumoniae isolate 3009 after 19 passages by multi-step resistance selection technique", "how_it_was_run": "as §3"}, "Streptococcus pneumoniae [7]": {"system": "Streptococcus pneumoniae", "test": "Antimicrobial activity against drug-resistant Streptococcus pneumoniae isolate 3243 after 20 passages by multi-step resistance selection technique", "how_it_was_run": "as §3"}, "Streptococcus pneumoniae [8]": {"system": "Streptococcus pneumoniae", "test": "Antimicrobial activity against drug-resistant Streptococcus pneumoniae isolate 3676 after 50 passages with moxifloxacin measured after 10 antibiotic-free subculture by multi-step resistance selection technique"}, "Streptococcus pneumoniae [9]": {"system": "Streptococcus pneumoniae", "test": "Antimicrobial activity against drug-resistant Streptococcus pneumoniae isolate 3665 after 38 passages with moxifloxacin measured after 10 antibiotic-free subculture by multi-step resistance selection technique"}, "Streptococcus pneumoniae [10]": {"system": "Streptococcus pneumoniae", "test": "Antimicrobial activity against drug-resistant Streptococcus pneumoniae isolate 1076 after 14 passages with Telithromycin measured after 10 antibiotic-free subculture by multi-step resistance selection technique", "how_it_was_run": "as §2"}, "Streptococcus pneumoniae [11]": {"system": "Streptococcus pneumoniae", "test": "Antimicrobial activity against drug-resistant Streptococcus pneumoniae isolate 1076 by NCCLS M7-A7 method"}, "Streptococcus pneumoniae [12]": {"system": "Streptococcus pneumoniae", "test": "Antimicrobial activity against drug-resistant Streptococcus pneumoniae isolate 3009 after 21 passages with gemifloxacin measured after 10 antibiotic-free subculture by multi-step resistance selection technique", "how_it_was_run": "as §2"}, "Streptococcus pneumoniae [13]": {"system": "Streptococcus pneumoniae", "test": "Antimicrobial activity against drug-resistant Streptococcus pneumoniae isolate 2527 after 50 passages by multi-step resistance selection technique", "how_it_was_run": "as §3"}},
  "data": [
    {"smiles": "COc1c(N2C[C@@H]3CCCN[C@@H]3C2)c(F)cc2c(=O)c(C(=O)O)cn(C3CC3)c12", "note": "[MOXIFLOXACIN]", "values": [
      {"measurement": "MIC", "setting": "Streptococcus pneumoniae [1]", "value": 8, "unit": "µg/mL"},
      {"measurement": "MIC", "setting": "Streptococcus pneumoniae [2]", "value": 8, "unit": "µg/mL"},
      {"measurement": "MIC", "setting": "Streptococcus pneumoniae [3]", "value": 1, "unit": "µg/mL"},
      {"measurement": "MIC", "setting": "Streptococcus pneumoniae [4]", "value": 8, "unit": "µg/mL"},
      {"measurement": "MIC", "setting": "Streptococcus pneumoniae [5]", "value": 2, "unit": "µg/mL"},
      {"measurement": "MIC", "setting": "Streptococcus pneumoniae [6]", "value": 2, "unit": "µg/mL"},
      {"measurement": "MIC", "setting": "Streptococcus pneumoniae [7]", "value": 1, "unit": "µg/mL"},
      {"measurement": "MIC", "setting": "Streptococcus pneumoniae [8]", "value": 8, "unit": "µg/mL"},
      {"measurement": "MIC", "setting": "Streptococcus pneumoniae [9]", "value": 1, "unit": "µg/mL"},
      {"measurement": "MIC", "setting": "Streptococcus pneumoniae [10]", "value": 1, "unit": "µg/mL"},
      {"measurement": "MIC", "setting": "Streptococcus pneumoniae [11]", "value": 1, "unit": "µg/mL"},
      {"measurement": "MIC", "setting": "Streptococcus pneumoniae [12]", "value": 2, "unit": "µg/mL"},
      {"measurement": "MIC", "setting": "Streptococcus pneumoniae [13]", "value": 8, "unit": "µg/mL"}
    ]}
  ]
}
